PubChem BioAssay
Active and inactive are the calls of the source.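 The calls were made as follows, unless noted: active = viability at or under a set limit in both replicates, limit being median viability minus 3 SD (cut at about 48% in these data, passing the limit was not always enough); inconclusive = at or under the limit in just one replicate; inactive = at or above the limit in both replicates.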

Key:
[1] = Her2 expression decrease, cell viability multiplex – SKBR3 breast tumor cells, AlphaScreen, ATP viability, primary screen (AID 461;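 active = Her2 level under about 52% in both replicate screens, with viability over 70% of control, limit read from the data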;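 as to Her2 level: lower value means less Her2 protein in the cells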;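 as to viability: percent of carrier control wells set as 100% viability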); details: SKBR3 Her2 protein level, 18-24 h, measured here: SKBR3 viability, ATP luminescence, at 10 µM
[2] = target: Receptor tyrosine-protein kinase erbB-2 (Homo sapiens) (UniProt P04626); assay: as above; details: 18-24 h, at 10 µM, stronger effect = lower value
[3] = reduced viability of SK-BR-3 breast cancer cells – cell-based, 24 h, human, pilot screen (AID 572;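 active = viability at or below 10% of carrier control in both of two separate runs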;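 also: compound exposure lasted between 18 and 24 h rather than exactly 24 h; 100% = carrier-treated control wells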); details: SK-BR-3 viability, CellTiter-Glo luminescence, at 10 µM, stronger effect = lower value
[4] = HUVEC growth inhibition – cell-based, human, primary screen (AID 575;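 active = viability at or below 30% in both replicate assays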;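 also: 100% = median of untreated cell wells with 0.1% DMSO on each plate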); details: HUVEC proliferation, CellTiter-Glo luminescence, 72 h; at 10 µM; stronger effect = lower value
Procedure, shortened: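 Assay system: Primary human umbilical vein endothelial cells | Quantity: 1250 cells per well | Medium: Supplemented EBM, 2% fetal bovine serum | Detection: CellTiter-Glo luminescence measuring cellular ATP | Read-out: % viability vs DMSO wells | Plate: Collagen-coated 384-well format | Times: 72 h exposure, 37 °C, 5% CO2, 30 min RT equilibration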

[5] = H69AR cell proliferation blockers – human, duplicate replicates, primary screen (AID 580); details: H69AR lung tumor cells viability, ATP luminescence, 72 h; at 10 µM; stronger effect = lower value;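 also: 100% = mean luminescence of untreated wells and 0% = no signal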
[6] = MRP1 drug-resistance reversers in H69AR cells – cell-based, doxorubicin co-treatment, pilot screen (AID 601;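 active = viability loss from added drug above about 55%, and viability with drug at most 40%, in both replicates, limit read from the data, passing the limit was not always enough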); details: CellTiter-Glo, 72 h, at 10 µM; for differential viability (reversal): stronger effect = higher value
[7] = yeast transport mutant growth inhibition pilot in 384-well plates, post-Golgi transport modulator project (AID 636; in the data active = inhibition above about 31%); details: absorbance 615 nm, about 18 h, stronger effect = higher value
[8] = growth suppression of yeast trafficking mutant, preliminary HTS, modulators of trafficking downstream of Golgi apparatus project, 1536-format plate, OD 615 nm (AID 637; in the data active = inhibition above about 30%); details: yeast transport mutant growth, absorbance 615 nm, 18 h; stronger effect = higher value
[9] = H69AR cells + 2 uM doxorubicin, measured here: viability with 2 uM doxorubicin, stronger effect = lower value
[10] = H69AR cells, compound alone cytotoxicity

Chain of Receptor tyrosine-protein kinase erbB-2 (Homo sapiens) (P04626 whole entry, looked up): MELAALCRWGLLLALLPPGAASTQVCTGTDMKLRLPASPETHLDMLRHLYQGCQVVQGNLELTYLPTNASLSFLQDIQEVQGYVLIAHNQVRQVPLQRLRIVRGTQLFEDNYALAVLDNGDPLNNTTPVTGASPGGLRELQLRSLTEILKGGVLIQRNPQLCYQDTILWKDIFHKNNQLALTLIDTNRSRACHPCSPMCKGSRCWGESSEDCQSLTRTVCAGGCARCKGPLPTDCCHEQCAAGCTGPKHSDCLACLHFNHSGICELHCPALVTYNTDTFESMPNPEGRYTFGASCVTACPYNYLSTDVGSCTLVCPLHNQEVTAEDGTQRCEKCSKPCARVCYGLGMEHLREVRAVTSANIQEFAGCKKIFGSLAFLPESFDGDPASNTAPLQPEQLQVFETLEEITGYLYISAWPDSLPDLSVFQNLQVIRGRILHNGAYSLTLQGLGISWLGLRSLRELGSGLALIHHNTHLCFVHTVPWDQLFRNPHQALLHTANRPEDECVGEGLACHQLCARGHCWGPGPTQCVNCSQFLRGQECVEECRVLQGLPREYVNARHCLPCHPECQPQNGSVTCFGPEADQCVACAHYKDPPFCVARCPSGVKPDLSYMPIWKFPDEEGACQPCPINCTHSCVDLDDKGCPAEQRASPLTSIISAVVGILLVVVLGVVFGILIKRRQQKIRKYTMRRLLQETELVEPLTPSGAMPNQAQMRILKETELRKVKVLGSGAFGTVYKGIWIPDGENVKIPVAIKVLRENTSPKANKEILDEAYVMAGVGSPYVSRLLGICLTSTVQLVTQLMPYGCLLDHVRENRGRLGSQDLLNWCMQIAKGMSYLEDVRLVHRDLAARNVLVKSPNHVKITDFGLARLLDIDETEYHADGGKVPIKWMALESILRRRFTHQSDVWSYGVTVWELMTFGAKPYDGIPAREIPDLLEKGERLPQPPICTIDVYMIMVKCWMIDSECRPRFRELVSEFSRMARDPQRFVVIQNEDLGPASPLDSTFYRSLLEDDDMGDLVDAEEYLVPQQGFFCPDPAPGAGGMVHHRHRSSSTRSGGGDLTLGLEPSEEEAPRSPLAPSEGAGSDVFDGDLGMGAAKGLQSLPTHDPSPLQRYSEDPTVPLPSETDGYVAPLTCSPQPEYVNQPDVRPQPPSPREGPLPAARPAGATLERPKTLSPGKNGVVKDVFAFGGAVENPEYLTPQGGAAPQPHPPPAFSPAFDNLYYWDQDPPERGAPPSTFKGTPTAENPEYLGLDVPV

SMILES	viability [1] [%]	Her2 level [2]	viability [3]	viability [4]	viability [5]	differential viability (reversal) ([6]; H69AR cells + 2 uM doxorubicin)	viability [6, 9] [%]	viability [6, 10] [%]	inhibition [7]	inhibition [8]
CCOC(=O)C1CCN(c2c(NC3CCCCCCC3)c(=O)c2=O)CC1	90	112% (inactive)	90% (inactive)	92.2% (inactive)	79.7% (inactive)	8.71% (inactive)	71	79.7	0.64% (inactive)	0.5% (inactive)
Cn1c(=O)c2c(nc(NCc3ccco3)n2C/C=C/c2ccccc2)n(C)c1=O	100	84.5% (inactive)	100% (inactive)	89.3% (inactive)	101% (inactive)	5.26% (inactive)	96.1	101	-1.69% (inactive)	0.16% (inactive)
CCN1CCN(c2c(Cl)cccc2NC(=O)c2ccc3c(c2)OCCO3)CC1	80	84.5% (inactive)	80% (inactive)	95.2% (inactive)	81.7% (inactive)	1.33% (inactive)	80.4	81.7	-5% (inactive)	3% (inactive)
CCOC(=O)c1sc(NC(=O)CSc2nnnn2-c2ccccc2)c(C(=O)OCC)c1C	80	85% (inactive)	80% (inactive)	36.6% (inactive)	65.7% (inactive)	19.6% (inactive)	46.1	65.7	4.68% (inactive)	-6.83% (inactive)
CCOc1ccccc1N1CCN(c2nc3ccccc3nc2C(C#N)C(=O)OC)CC1 (stereo not given)	74	78% (inactive)	74% (inactive)	71.7% (inactive)	83.9% (inactive)	-4.64% (inactive)	88.5	83.9	1.45% (inactive)	-2.1% (inactive)
COC(=O)c1oc2ccc(OC)cc2c1N	107	88% (inactive)	107% (inactive)	82.4% (inactive)	100% (inactive)	13.9% (inactive)	86.2	100	-2.53% (inactive)	-4.84% (inactive)
COc1ccc(-c2noc(-c3ccccc3C(=O)Nc3cccnc3)n2)cc1	109	98.5% (inactive)	109% (inactive)	106% (inactive)	86.5% (inactive)	13.2% (inactive)	73.3	86.5	-1.17% (inactive)	0.79% (inactive)
CC(=O)NC1CC2CCCC(C1)N2CC(=O)Nc1ccccc1 (stereo not given)	95.5	97% (inactive)	95.5% (inactive)	88.9% (inactive)	96.7% (inactive)	11.4% (inactive)	85.2	96.7	0.13% (inactive)	-6.98% (inactive)
CC1Cc2ccccc2N1C(=O)c1cccnc1 (stereo not given)	121	91.5% (inactive)	121% (inactive)	92.8% (inactive)	98.1% (inactive)	2.02% (inactive)	96	98.1	-2.21% (inactive)	-0.16% (inactive)
Cc1ccc(NC(=O)CSc2nnc(CCCCCNC(=O)OC(C)(C)C)o2)c(C)c1	112	87% (inactive)	112% (inactive)	88.6% (inactive)	93.2% (inactive)	1.79% (inactive)	91.4	93.2	1.71% (inactive)	1.29% (inactive)
CN(C)CC(=O)N1c2ccccc2CCc2ccc(NC(=O)c3ccc(N)cc3)cc21	103	102% (inactive)	103% (inactive)	82.1% (inactive)	83.8% (inactive)	-4.88% (inactive)	88.7	83.8	-5.79% (inactive)	4.26% (inactive)
Cc1ccc(-n2c(SCC3CCCCO3)nnc2-c2ccco2)cc1 (stereo not given)	89	83% (inactive)	89% (inactive)	102% (inactive)	91.4% (inactive)	15.5% (inactive)	75.9	91.4	0% (inactive)	-8.5% (inactive)
O=C(Cn1ccc2ccccc2c1=O)NCCC(=O)N1CCN(C2CCCCC2)CC1	99.5	86.5% (inactive)	99.5% (inactive)	96.6% (inactive)	104% (inactive)	22.2% (inactive)	81.7	104	-3.2% (inactive)	2.13% (inactive)
CC(CN1CCCCC1)OC(=O)c1ccc2c(c1)OCO2 (stereo not given)	104	96% (inactive)	104% (inactive)	99.1% (inactive)	94.1% (inactive)	7.31% (inactive)	86.8	94.1	-4.4% (inactive)	6.72% (inactive)
O=c1[nH]c2cc3c(cc2cc1C(c1nnnn1Cc1ccccc1)N1CCCc2ccccc21)OCO3 (stereo not given)	98.5	95.5% (inactive)	98.5% (inactive)	79.3% (inactive)	61.6% (inactive)	-0.235% (inactive)	61.8	61.6	-3.73% (inactive)	4.43% (inactive)
CCCCC(=O)Nc1c(O)c2ccccc2[nH]c1=O	95.5	107% (inactive)	95.5% (inactive)	108% (inactive)	98.3% (inactive)	-2.29% (inactive)	101	98.3	-6.93% (inactive)	-8.69% (inactive)
Cc1ccc(CNC(=O)CCCn2c(=O)c3ccccc3n(CC(=O)NCc3ccco3)c2=O)cc1	90.5	144% (inactive)	90.5% (inactive)	104% (inactive)	89.6% (inactive)	-1.43% (inactive)	91	89.6	2.76% (inactive)	12.6% (inactive)
O=C1COc2ccc(C(=O)COC(=O)CCc3ccc(S(=O)(=O)N4CCOCC4)cc3)cc2N1	105	98% (inactive)	105% (inactive)	80.3% (inactive)	79% (inactive)	-10.4% (inactive)	89.4	79	2.69% (inactive)	1.67% (inactive)
Cc1ccnc(N2CCN(C(=O)CSc3nc4ccccc4nc3N3CCCCC3)CC2)c1	109	70.5% (inactive)	109% (inactive)	62% (inactive)	92.7% (inactive)	9.7% (inactive)	83	92.7	-3.03% (inactive)	-2.83% (inactive)
COc1ccc(C(=O)Nn2c(SCC(=O)NCC3CCCO3)nc3ccccc3c2=O)cc1 (stereo not given)	92.5	95% (inactive)	92.5% (inactive)	76.8% (inactive)	83.8% (inactive)	9.29% (inactive)	74.5	83.8	-6.53% (inactive)	-0.81% (inactive)
CN(C(=O)c1ccncc1)C1CC(C)(C)N(O)C(C)(C)C1	124	96.5% (inactive)	124% (inactive)	87.7% (inactive)	92.3% (inactive)	-1.93% (inactive)	94.2	92.3	-7.11% (inactive)	-6.36% (inactive)
COC(=O)/C=c1/s/c(=C(/C#N)C(=O)N2CCOCC2)n(-c2ccccc2)c1=O	116	80.5% (inactive)	116% (inactive)	98.8% (inactive)	88.8% (inactive)	-10.8% (inactive)	99.6	88.8	-7.4% (inactive)	-3.17% (inactive)
Cc1cccc(C)c1NC(=O)c1cc(S(=O)(=O)N2CCOCC2)ccc1F	88.5	78.5% (inactive)	88.5% (inactive)	102% (inactive)	89.9% (inactive)	0.745% (inactive)	89.2	89.9	-5.53% (inactive)	-9.17% (inactive)
CCOc1ccc(C2C(C(=O)OC)=CN(CCOC)C=C2C(=O)OC)cc1	106	109% (inactive)	106% (inactive)	90% (inactive)	97.3% (inactive)	-1.94% (inactive)	99.2	97.3	0.64% (inactive)	-1.33% (inactive)
CCOC(=O)C1CCCN(Cc2nc(N)nc(Nc3ccccc3)n2)C1 (stereo not given)	100	87% (inactive)	100% (inactive)	92.8% (inactive)	91.1% (inactive)	5.62% (inactive)	85.5	91.1	1.05% (inactive)	0.32% (inactive)
Cc1sc2ncnc(SCC(=O)N3CCCC3)c2c1C	124	95.5% (inactive)	124% (inactive)	78.1% (inactive)	93% (inactive)	9.69% (inactive)	83.3	93	-2.08% (inactive)	6.39% (inactive)
Cc1cncn1CCc1nc2c3ccccc3nc(=S)n2[nH]1	110	88.5% (inactive)	110% (inactive)	89.2% (inactive)	88.8% (inactive)	-4.09% (inactive)	92.9	88.8	-3.68% (inactive)	-4.13% (inactive)
Cn1c(=O)c2c3c(sc2n2c(SCC(=O)c4ccc(Cl)cc4)nnc12)COC(C)(C)C3	119	102% (inactive)	119% (inactive)	76.6% (inactive)	79.7% (inactive)	23.3% (inactive)	56.4	79.7	-0.91% (inactive)	-2.7% (inactive)
